Experimental data from ChEMBL document CHEMBL4043182, “On the synthesis of quinone-based BODIPY hybrids: New insights on antitumor activity and mechanism of action in cancer cells” (Bioorg Med Chem Lett, 2017).

Columns and labels:
HL-60 [1] = assay: Induction of oxidative stress in human HL60 cells assessed as total intracellular thiol levels at 5 uM treated 24 hrs post NAC addition measured after 24 hrs by spectrophotometric analysis (reference value: 3.61 +/- 0.22 microg/mg); type: functional
How it was run: (§1)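 Cells were pretreated 24 h with 5 mM NAC, then exposed 24 h to test compound at 5 µM. Controls received 0.1% DMSO. Extracts were prepared by sonication and HClO4 precipitation, then neutralized with KOH. Total glutathione was read by DTNB/glutathione reductase/NADPH rate at 412 nm. GSSG was measured after 4-vinylpyridine (0.1%, 1 h, RT) and GSH derived by difference. Values are normalized to protein, triplicates, three independent runs.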

[2] = Drug uptake in lysosomes of human PC3 cells at 5 uM after 10 mins by LysoTracker Red dye-based confocal microscopic analysis; type: ADME, cell-based; settings: pc-3, 10 min
How it was run: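 PC3 cells were grown in DMEM with 10% FBS, antibiotics and 2 mM L-glutamine at 37 °C, 5% CO2. Cells were incubated with compound (5 µM) plus LysoTracker Red or MitoTracker Red for 10 min at 37 °C. Live cells were imaged in phenol red-free DMEM by confocal microscopy with a 40X oil objective, exciting at 488 nm (compound) and 543 nm (tracker dyes).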

L929 [3] = assay: Antiproliferative activity against mouse L929 cells at 0.04 to 40.92 uM after 24 to 72 hrs by MTT assay; type: cell-based; settings: l929, 40.92 µM
How it was run: (§2)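 MTT reduction: cancer lines plated at 0.7×10^5 to 0.3×10^6 cells/well, V79 and L929 fibroblasts at 0.5×10^5 cells/well. Compounds in DMSO (0.1%) were given for 24 h at 0.04–40.92 µM or 72 h at 0.04–8.19 µM. Fresh medium with 0.5 mg/mL MTT was added for 3 h, then formazan was dissolved in DMSO and read at 595 nm as % of control. IC50 came from nonlinear regression with 95% CI. Doxorubicin (0.001–1.06 µM) was the positive control. Triplicate, ≥3 repeats.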

HL-60 [4] = assay: Induction of oxidative stress in human HL60 cells assessed as total GSH levels at 5 uM after 24 hrs by spectrophotometric analysis (reference value: 3.01 +/- 0.11 microg/mg); type: functional
[5] = Selectivity index, ratio of IC50 for mouse L929 cells to IC50 for human HL60 cells; type: functional
How it was run: (§3)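 Selectivity index is the ratio of the IC50 in a non-cancer murine line (V79 or L929) to the IC50 in the cancer line. […] MTT was 0.5 mg/mL for 3 h, formazan dissolved in DMSO and read at 595 nm as % of control. IC50s were derived by nonlinear regression; triplicate, at least three repeats.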

SF-295 [6] = assay: Antiproliferative activity against human SF295 cells after 72 hrs by MTT assay; type: functional, cell-based; settings: SF-295, 72 h; how it was run: as §2
HL-60 [7] = assay: Induction of oxidative stress in human HL60 cells assessed as total GSH levels at 5 uM treated 24 hrs post NAC addition measured after 24 hrs by spectrophotometric analysis (reference value: 3.01 +/- 0.11 microg/mg); type: functional; how it was run: as §1
HL-60 [8] = assay: Antiproliferative activity against human HL60 cells after 24 to 72 hrs by MTT assay; type: functional, cell-based; how it was run: as §2
HL-60 [9] = assay: Induction of oxidative stress in human HL60 cells assessed as total GSSG levels at 5 uM after 24 hrs by spectrophotometric analysis (reference value: 0.66 +/- 0.17 microg/mg); type: functional
HL-60 [10] = assay: Induction of oxidative stress in human HL60 cells assessed as total GSSG levels at 5 uM treated 24 hrs post NAC addition measured after 24 hrs by spectrophotometric analysis (reference value: 0.66 +/- 0.17 microg/mg); type: functional; how it was run: as §1
HL-60 [11] = assay: Induction of oxidative stress in human HL60 cells assessed as total intracellular thiol levels at 5 uM after 24 hrs by spectrophotometric analysis (reference value: 3.61 +/- 0.22 microg/mg); type: functional
Jurkat [12] = assay: Induction of oxidative stress in human Jurkat cells assessed as total GSH levels at 5 uM after 24 hrs by spectrophotometric analysis (reference value: 3.02 +/- 0.21 microg/mg); type: functional
Jurkat [13] = assay: Induction of oxidative stress in human Jurkat cells assessed as total GSH levels at 5 uM treated 24 hrs post NAC addition measured after 24 hrs by spectrophotometric analysis (reference value: 3.02 +/- 0.21 microg/mg); type: functional; how it was run: as §1
Jurkat [14] = assay: Induction of oxidative stress in human Jurkat cells assessed as total GSSG levels at 5 uM treated 24 hrs post NAC addition measured after 24 hrs by spectrophotometric analysis (reference value: 0.78 +/- 0.33 microg/mg); type: functional; how it was run: as §1
Jurkat [15] = assay: Induction of oxidative stress in human Jurkat cells assessed as total intracellular thiol levels at 5 uM after 24 hrs by spectrophotometric analysis (reference value: 3.87 +/- 0.55 microg/mg); type: functional
Jurkat [16] = assay: Induction of oxidative stress in human Jurkat cells assessed as GSH to GSSG ratio at 5 uM after 24 hrs by spectrophotometric analysis (reference value: 3.81 +/- 0.22 microg/mg); type: functional
L929 [17] = assay: Antiproliferative activity against mouse L929 cells after 72 hrs by MTT assay; type: cell-based; settings: L929, 72 h; how it was run: as §2
[18] = Selectivity index, ratio of IC50 for chinese hamster V79 cells to IC50 for human HL60 cells; type: functional; how it was run: as §3
Jurkat [19] = assay: Induction of oxidative stress in human Jurkat cells assessed as total GSSG levels at 5 uM after 24 hrs by spectrophotometric analysis (reference value: 0.78 +/- 0.33 microg/mg); type: functional
[20] = Selectivity index, ratio of IC50 for chinese hamster V79 cells to IC50 for human Jurkat cells; type: functional; how it was run: as §3
V79 [21] = assay: Antiproliferative activity against chinese hamster V79 cells at 0.04 to 40.92 uM after 24 to 72 hrs by MTT assay; type: cell-based, Cricetulus griseus; settings: v79, 40.92 µM; how it was run: as §2
Jurkat [22] = assay: Induction of oxidative stress in human Jurkat cells assessed as total intracellular thiol levels at 5 uM treated 24 hrs post NAC addition measured after 24 hrs by spectrophotometric analysis (reference value: 3.87 +/- 0.55 microg/mg); type: functional; how it was run: as §1
HL-60 [23] = assay: Induction of oxidative stress in human HL60 cells assessed as GSH to GSSG ratio at 5 uM after 24 hrs by spectrophotometric analysis (reference value: 4.53 +/- 0.55 microg/mg); type: functional
SW-620 = assay: Antiproliferative activity against human SW620 cells after 72 hrs by MTT assay; type: functional, cell-based; settings: SW-620, 72 h; how it was run: as §2
HCT-116 [24] = assay: Antiproliferative activity against human HCT116 cells after 72 hrs by MTT assay; type: functional, cell-based; settings: HCT-116, 72 h; how it was run: as §2
Jurkat [25] = assay: Antiproliferative activity against human Jurkat cells after 24 to 72 hrs by MTT assay; type: functional, cell-based; how it was run: as §2
Jurkat [26] = assay: Induction of oxidative stress in human Jurkat cells assessed as GSH to GSSG ratio at 5 uM treated 24 hrs post NAC addition measured after 24 hrs by spectrophotometric analysis (reference value: 3.81 +/- 0.22 microg/mg); type: functional; how it was run: as §1
PC-3 [27] = assay: Antiproliferative activity against human PC3 cells after 72 hrs by MTT assay; type: functional, cell-based; settings: PC-3, 72 h; how it was run: as §2
V79 [28] = assay: Antiproliferative activity against chinese hamster V79 cells after 72 hrs by MTT assay; type: cell-based; settings: Cricetulus griseus, V79, 72 h; how it was run: as §2
MDA-MB-435 = assay: Antiproliferative activity against human MDA-MB-435 cells after 72 hrs by MTT assay; type: functional, cell-based; settings: MDA-MB-435, 72 h; how it was run: as §2
HL-60 [29] = assay: Induction of oxidative stress in human HL60 cells assessed as GSH to GSSG ratio at 5 uM treated 24 hrs post NAC addition measured after 24 hrs by spectrophotometric analysis (reference value: 4.53 +/- 0.55 microg/mg); type: functional; how it was run: as §1
[30] = Selectivity index, ratio of IC50 for mouse L929 cells to IC50 for human Jurkat cells; type: functional; how it was run: as §3
PC-3 [31] = assay: Cytotoxicity against human PC3 cells after 24 hrs in absence of GSH-OEt by MTT assay; type: functional, cell-based; settings: PC-3, 24 h
How it was run: (§4)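 24 h MTT exposure (0.04–40.92 µM in 0.1% DMSO), with or without co-treatment with GSH ethyl ester (15 mM) to gauge the ROS contribution. MTT was 0.5 mg/mL for 3 h, with formazan dissolved in DMSO and absorbance at 595 nm expressed as % of control. Triplicate, repeated at least three times.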

L929 [32] = assay: Cytotoxicity against mouse L929 cells after 24 hrs in absence of GSH-OEt by MTT assay; type: cell-based; settings: L929, 24 h; how it was run: as §4
HCT-116 [33] = assay: Cytotoxicity against human HCT116 cells after 24 hrs in absence of GSH-OEt by MTT assay; type: functional, cell-based; settings: HCT-116, 24 h; how it was run: as §4
HCT-116 [34] = assay: Cytotoxicity against human HCT116 cells after 24 hrs in presence of GSH-OEt by MTT assay; type: functional, cell-based; settings: HCT-116, 24 h; how it was run: as §4
SF-295 [35] = assay: Cytotoxicity against human SF295 cells after 24 hrs in presence of GSH-OEt by MTT assay; type: functional, cell-based; settings: SF-295, 24 h; how it was run: as §4
L929 [36] = assay: Cytotoxicity against mouse L929 cells after 24 hrs in presence of GSH-OEt by MTT assay; type: cell-based; settings: L929, 24 h; how it was run: as §4
PC-3 [37] = assay: Cytotoxicity against human PC3 cells after 24 hrs in presence of GSH-OEt by MTT assay; type: functional, cell-based; settings: PC-3, 24 h; how it was run: as §4
SF-295 [38] = assay: Cytotoxicity against human SF295 cells after 24 hrs in absence of GSH-OEt by MTT assay; type: functional, cell-based; settings: SF-295, 24 h; how it was run: as §4

CC1=CC(C)=[N+]2C1=C(c1ccc(OCc3cn(C4C5=C(OC4(C)C)c4ccccc4C(=O)C5=O)nn3)cc1)c1c(C)cc(C)n1[B-]2(F)F (stereo not drawn)
Activity (HL-60 [1]): 2.83 µg/mg | Drug uptake [2]: Metabolite_Detected | Activity (L929 [3]): Non-Toxic | Activity (HL-60 [4]): 0.72 µg/mg | Ratio IC50 [5]: >8.5 | IC50 (SF-295 [6]): > 7.72 µM | Activity (HL-60 [7]): 1.19 µg/mg | IC50 (HL-60 [8]): 0.92 µM | Activity (HL-60 [9]): 2.18 µg/mg | Activity (HL-60 [10]): 1.47 µg/mg | Activity (HL-60 [11]): 3.01 µg/mg | Activity (Jurkat [12]): 0.6 µg/mg | Activity (Jurkat [13]): 1.58 µg/mg | Activity (Jurkat [14]): 1.44 µg/mg | Activity (Jurkat [15]): 3.28 µg/mg | Activity (Jurkat [16]): 0.21 µg/mg | IC50 (L929 [17]): > 7.72 µM | Ratio IC50 [18]: >8.5 | Activity (Jurkat [19]): 2.57 µg/mg | Ratio IC50 [20]: >8.5 | Activity (V79 [21]): Non-Toxic | Activity (Jurkat [22]): 3.11 µg/mg | Activity (HL-60 [23]): 0.31 µg/mg | IC50 (SW-620): > 7.72 µM | IC50 (HCT-116 [24]): 2.85 µM | IC50 (Jurkat [25]): 0.94 µM | Activity (Jurkat [26]): 1.08 µg/mg | IC50 (PC-3 [27]): 2.39 µM | IC50 (V79 [28]): > 7.72 µM | IC50 (MDA-MB-435): > 7.72 µM | Activity (HL-60 [29]): 0.76 µg/mg | Ratio IC50 [30]: >8.5

COc1cccc2c1C(=O)c1c(O)c3c(c(O)c1C2=O)C[C@@](O)(C(=O)CO)C[C@@H]3O[C@H]1C[C@H](N)[C@H](O)[C@H](C)O1 [DOXORUBICIN]
IC50 (SF-295 [6]): 0.45 µM | IC50 (L929 [17]): 0.22 µM | IC50 (SW-620): 0.29 µM | IC50 (PC-3 [27]): 0.05 µM | IC50 (V79 [28]): 0.25 µM | IC50 (MDA-MB-435): 0.94 µM

CC1(C)OC2=C(C(=O)c3ccccc3C2=O)C1n1cc(CNC2=[N+]3C(=C(c4ccccc4)c4ccc(Cl)n4[B-]3(F)F)C=C2)nn1 (stereo not drawn)
IC50 (SF-295 [6]): > 8.1 µM | IC50 (PC-3 [31]): > 40 µM | IC50 (L929 [32]): > 40 µM | IC50 (HCT-116 [33]): > 40 µM | IC50 (L929 [17]): > 8.1 µM | IC50 (HCT-116 [34]): > 40 µM | IC50 (SF-295 [35]): > 40 µM | IC50 (SW-620): > 8.1 µM | IC50 (HCT-116 [24]): > 8.1 µM | IC50 (L929 [36]): > 40 µM | IC50 (PC-3 [27]): > 8.1 µM | IC50 (PC-3 [37]): > 40 µM | IC50 (SF-295 [38]): > 40 µM | IC50 (V79 [28]): > 8.1 µM | IC50 (MDA-MB-435): > 8.1 µM
